Rows were chosen to be rich in hits. Some 1.3% of all compounds tested hit in one or more screens of this group.
Hep lipid drop: hepatic lipid droplet formation modulation; AML12 mouse hepatocytes, oleate lipid droplets, BODIPY imaging; AID 1656; 240,000 tested, 0.4% active; inhibition, % at 6.5 µM;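 active = lipid droplet intensity inhibited by at least 50%, with more than 500 cells counted; inconclusive = wells with under 300 cells, treated as cytotoxic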
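Test system: AML12 mouse liver cells; schedule: overnight exposure; technique: high-content imaging of BODIPY-stained droplets and DAPI nuclei; read-out: % inhibition of corrected integrated BODIPY droplet signal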
procasp3 activ: activates human procaspase-3. 330,000 tested, 0.11% active. activation, % at 8.5 µM. recombinant procaspase-3 D3A, Ac-DEVD-pNA absorbance 405 nm. AID 463141. P42574;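 active = activation above the mean of all tested compounds plus 3 SD, cut at about 21% in these data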;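 also: 0% = DMSO alone and 100% = DMSO wells spiked with extra 5 µM PC-3 D3A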
Target sequence (P42574 whole entry D9A/D28A/D175A): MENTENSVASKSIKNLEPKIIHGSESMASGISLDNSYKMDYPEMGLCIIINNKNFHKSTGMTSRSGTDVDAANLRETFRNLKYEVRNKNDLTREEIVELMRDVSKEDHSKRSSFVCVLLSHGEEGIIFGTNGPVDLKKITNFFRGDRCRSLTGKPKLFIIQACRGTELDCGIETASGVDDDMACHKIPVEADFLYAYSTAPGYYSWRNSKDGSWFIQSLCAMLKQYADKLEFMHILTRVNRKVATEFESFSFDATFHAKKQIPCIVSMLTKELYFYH
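System: Procaspase-3 D3A mutant. Medium: Zinc-free 300 mM NaCl, 50 mM HEPES, 0.01% Triton X-100. Schedule: 1 h preincubation plus 2 h reaction at 25 °C. Measured by: 405 nm absorbance of p-nitroaniline, reads at 0 and 120 min. Read-out: percent activation relative to control range.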
JMJD2C inh: inhibitors of human GASC-1 (JMJD2C) demethylase. Q9H3R0. GST-JMJD2C(1-420) H3K9me3 demethylation, DELFIA europium. inhibition, % at 2.35 µM. 330,000 tested, 0.069% active. AID 2099;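 active = more than half of a compound's replicate wells show inhibition beyond 50%, single wells judged on their own value; inconclusive = some, but no more than half, of replicates pass 50% inhibition; inactive = no replicate passes 50% inhibition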;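 also: signal counts dimethyl H3K9 product captured on neutravidin plate; 0% = median of DMSO wells and 100% = 0.3 times that DMSO median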
GRK2 aptamer HTS: inhibitors of human GRK2 displacing RNA aptamer | bead flow cytometry, FAM-aptamer displacement from GRK2 | inhibition of aptamer binding, % at 10 µM | 330,000 tested, 0.59% active;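 active = inhibition of aptamer binding above 40%, roughly 3 SD of noise, on plates passing a quality check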;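 also: median bead fluorescence of bound FAM aptamer so fluorescent compounds give negative values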
proCasp7 act: activates human procaspase-7, counter-screen for procaspase-3 activators. recombinant procaspase-7, Ac-DEVD-pNA absorbance 405 nm; D23A/D198A/D206A triple mutant, cannot self-cleave; scale: DMSO 0, 5 µM enzyme 100. activation, % at 8.5 µM. 330,000 tested, 0.093% active. AID 463210;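 active = percent activation above the screen-wide mean plus 3 SD, cut at about 25% in these data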
Target sequence (P55210 whole entry D23A/D198A/D206A): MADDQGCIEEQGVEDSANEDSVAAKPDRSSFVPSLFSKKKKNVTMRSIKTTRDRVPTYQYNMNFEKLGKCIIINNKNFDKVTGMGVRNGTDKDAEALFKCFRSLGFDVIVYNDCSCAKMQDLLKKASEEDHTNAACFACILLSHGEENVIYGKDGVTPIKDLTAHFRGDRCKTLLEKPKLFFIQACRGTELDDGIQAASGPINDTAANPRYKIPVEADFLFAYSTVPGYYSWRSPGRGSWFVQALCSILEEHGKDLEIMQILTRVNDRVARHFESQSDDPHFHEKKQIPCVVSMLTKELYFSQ
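signal = Epi-absorbance of released pNA at 405 nm, two timepoints | assay system = Uncleavable procaspase-7 mutant enzyme | reagent = Ac-DEVD-pNA substrate, 400 µM as added | times = 1 h enzyme–compound preincubation and 2 h substrate reaction, both 25 °C | benchmarks = low DMSO alone, high DMSO plus 5 µM PC-7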
VLA-4 inh: inhibition in a human VLA-4 binding assay. inhibition, % (about 7 µM as worked out from the volumes in the protocol). VLA-4 expressing cells, ligand binding flow cytometry. AID 2557. 330,000 tested, 0.2% active; in the data active = inhibition above about 50%
VLA-4 mod pick: confirmation of allosteric modulators of human VLA-4 integrin; shares compounds with VLA-4 inh; U937 cells, HUTS-21 LIBS mAb binding, flow cytometry; LDV ligand present at threefold Kd; inhibition, % at 6.7 µM; 1,300 tested, 2% active; AID 2813; in the data active = inhibition above about 40%;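 also: 0% = ligand without compound and 100% = no ligand background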
Starred values were filed as active, the others as inactive; ? = inconclusive; / = no result shown.

SMILES	Hep lipid drop	procasp3 activ	JMJD2C inh	GRK2 aptamer HTS	proCasp7 act	VLA-4 inh	VLA-4 mod pick
Cc1ccc(NC(=O)Nc2ccc3c(c2)nc(C)n3C)cc1	16	-5	5	2	-2	-1	/
Cc1ccc(C(=O)/C=C\C(=O)c2ccc(C)cc2)cc1	4	-17	-1	6	-14	68*	30
O=Nc1c(O)c2ccccc2c2ccccc12	/	3	-4	23	-7	11	/
CCc1ccc([C@H]2C(C(=O)O)=C[C@@H](CC3CCCC3)N2S(=O)(=O)c2ccc(C)cc2)cc1	/	-1	/	1	2	27	8
CCOc1cc(C(=O)Oc2cc(C)[nH]c(=O)c2[N+](=O)[O-])cc(OCC)c1OCC	-3	0	-14	3	1	1	/
O=C(Cc1ccccc1)Nc1cccc(N2C(=O)C=CC2=O)c1	1	-13	-13	0	-21	60*	36
CCCCN(C(=O)c1nn(C)c(=O)c2ccccc12)c1c(N)n(CC(C)C)c(=O)[nH]c1=O	/	0	/	3	14	47	/
C=CCn1c(C)nnc1SCC(=O)Nc1oc(C)c2c(C)n[nH]c(=O)c12	/	5	145	0	0	6	/
CCC(C)Nc1nc2c(c(=O)n(C)c(=O)n2C)n1Cc1ccc(Cl)cc1 (stereo unspecified)	-16	8	-2	0	3	-2	/
Cc1cccc(C)c1NC(=O)Cn1cc(C=O)c2ccccc21	-1	/	1	0	/	5	8
COc1ccccc1-c1sc2ccccc2c1-c1ccc(OCCN2CCCCC2)cc1	/	-6	/	0	3	/	0
Nn1nnc2ccccc21	7	1	6	1	-1	56*	-3
COc1cc(OC)c2cc(C(=O)N[C@H](C(=O)N3CCC[C@H]3C(=O)O)C(C)C)n(C)c2c1	/	0	7	2	3	-20	/
CCNc1nc2c(c(=O)n(C)c(=O)n2C)n1Cc1ccc(Cl)cc1	-13	9	-29	2	1	57*	5
COC(=O)c1cc(C(=O)Nc2nnc(CC(C)(C)C)s2)cc([N+](=O)[O-])c1	-7	-2	-5	0	-12	51*	-1
CCCCOc1ccc(C(=O)Nc2cccc(-n3cnnn3)c2)cc1OC	0	8	1	0	2	11	/
CCCNC(=O)Cn1c(=O)oc2cc(S(=O)(=O)N3CCCC3)ccc21	-4	0	3	0	10	57*	-3
CCOc1ccc(NC(=O)CCCN2C(=O)C(c3ccccc3)Oc3cccnc32)cc1 (stereo unspecified)	17	-1	1	3	6	13	/
CCOC(=O)CNS(=O)(=O)c1cc(-c2nnc(Nc3ccc4c(c3)OCO4)c3ccccc23)ccc1C	-5	-6	-2	3	-1	61*	23
COc1ccc(N(CC(=O)Nc2ccc(C)cc2)S(=O)(=O)c2c(C)noc2C)cc1	17	0	9	3	-2	0	/
C[C@H](NC(=O)C1CCN(S(=O)(=O)c2ccccc2)CC1)C(=O)NCc1cccc(C(F)(F)F)c1	-15	-2	6	1	2	-3	/
Brc1ccc(-c2csc(NC3=NCCCCC3)n2)cc1	-2	13	-10	1	-1	8	/
COc1ccc(C(=O)OCC(=O)Nc2cc(C)c(C)cc2[N+](=O)[O-])cc1	-10	6	-17	0	6	54*	0
CSc1ccccc1C(=O)C1CCCN(S(=O)(=O)N(C)C)C1 (stereo unspecified)	-11	1	-1	4	-1	52*	-10
O=C(NC1CCCCC1)c1ccc(S(=O)(=O)NCc2ccco2)cc1	/	5	2	0	0	52*	4
SMILES	Hep lipid drop	procasp3 activ	JMJD2C inh	GRK2 aptamer HTS	proCasp7 act	VLA-4 inh	VLA-4 mod pick
Cc1ccc(NC(=O)CN(c2ccc(C)cc2)S(=O)(=O)c2cccc3nonc23)cc1	-6	-6	-9	0	4	27	0
Cc1ccc(N2CC(C(=O)NCCN3CCOCC3)CC2=O)cc1 (stereo unspecified)	1	1	-1	2	4	7	/
COCCNC(=O)/C(C#N)=C/c1cc(Br)c(O)c(OC)c1	-9	-10	2	43*	-11	-12	1
O=[N+]([O-])/C=C/c1cn(Cc2ccccc2)c2ccccc12	/	3	-2	5	-11	18	/
COc1ccc(N2CCN(C(=O)c3cccc(NC4=NC5CS(=O)(=O)CC5S4)c3)CC2)cc1 (stereo unspecified)	3	5	11	1	5	10	/
Cc1ccc(C(=O)C2CCN(CC(=O)NCc3ccc(F)cc3)CC2)cc1	9	11	-7	1	6	3	/
COCCNC(=S)Nc1cc2oc3ccccc3c2cc1OC	8	/	-1	0	/	1	/
O=C(Nc1ccccc1Cl)c1cc(S(=O)(=O)N2CCCCC2)ccc1N1CCOCC1	/	8	-4	3	-8	-9	5
CCC(C)(C)NC(=O)C(c1ccc(OC)cc1)N(Cc1ccco1)C(=O)CCC(=O)Nc1cc(C)on1 (stereo unspecified)	-6	3	7	0	10	-3	/
Cc1ccc(NC(=O)C2CCN(C(=O)c3ccccc3C)CC2)nc1	/	1	-3	1	15	2	8
O=C1C2C3CCCC3=C3CCCC3C2C(=O)N1c1cccc(Cl)c1 (stereo unspecified)	/	-5	6	0	-2	0	/
COc1ccccc1-c1nc(COc2ccc(Cl)cc2Cl)no1	-11	7	11	1	6	5	/
Cc1ccccc1C(=O)N1CCC(C(=O)Nc2nccs2)CC1	4	1	1	3	10	-19	/
Cc1cc(C(=O)CN2CCCC(C)C2)c(C)n1-c1ccc(F)cc1 (stereo unspecified)	-23	-3	0	28	3	42	-10
CCC(=O)N(Cc1ccc(S(N)(=O)=O)cc1)C1CC(=O)N(c2ccc(OC)cc2)C1=O (stereo unspecified)	-3	-21	3	1	-2	0	4

Screens as filed in PubChem BioAssay.
